GPR7 antag = GPR7 receptor antagonists, primary screen, cell-based, fluorescence, single concentration. Neuropeptides B/W receptor type 1 (Homo sapiens), P48145. GPR7-expressing cells, fluorescence antagonist assay. inhibition, % at 4.4 µM. 290,000 tested, 1.1% active; in the data active = inhibition above about 16%, passing the limit was not always enough;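 note: cells stimulated with the agonist NPW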
DAGLB inh = DAGLB lipase inhibitors, primary screen, biochemical, fluorescence, HTS | Diacylglycerol lipase-beta (Homo sapiens), Q8NCG7 | HEK293T DAGLB membrane lysate, EnzChek fluorogenic substrate | inhibition, % at 5.17 µM | 340,000 tested, 0.059% active | AID 504411, 2011; in the data active = inhibition above about 34%
DNA FID counter = compounds displacing fluorescent DNA intercalator, primary screen, artefact control for HCV NS3 helicase inhibitor project, biochemical, FID fluorescence; 290,000 tested, 0.17% active; inhibition, % at 7.9 µM; DNA fluorescent intercalator displacement; AID 1845, 2009; in the data active = inhibition above about 37%;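 note: higher means more ethidium bromide displaced from hairpin DNA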
HCV core dimer = inhibitors of HCV core protein dimerization, primary screen, biochemical, TR-FRET, high-throughput. TR-FRET GST/Flag-core106 dimerization, 1536-well. inhibition, % at 5 µM. 300,000 tested, 0.33% active. AID 1899, 2009;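 active = inhibition above the mean of all tested compounds plus 3 SD, set per screening campaign, cut at about 45% in these data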
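Assay system – GST-tagged and Flag-tagged HCV core protein residues 1-106 · Quantity – core106 proteins, GST 13.5 nM and Flag 17 nM · Benchmarks – unlabelled core106 and no-GST-core106 wells · Read-out basis – percent inhibition of core106 dimerization signal · Detection – time-resolved FRET, ex 340 nm, em 617 and 671 nm · Schedule – 4 h at 22.5 °C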
NS3 helicase inh = inhibitors of HCV NS3 helicase, primary screen, biochemical, Cy5 molecular beacon fluorescence | 290,000 tested, 0.56% active | inhibition, % at 10.9 µM | NS3 helicase DNA unwinding | Hepatitis C virus NS3 helicase | AID 1800, 2009;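 active = inhibition above the mean of all tested compounds plus 3 SD, set per campaign, cut at about 35% in these data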
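test system = hepatitis C virus NS3 helicase domain fragment enzyme | reagent = annealed dual-labelled DNA beacon duplex, ATP-started | times = 1 h at 25 °C | detection = Cy5 fluorescence, 0 and 60 min reads | read-out basis = percent inhibition from t60/t0 fluorescence ratio | control set = DMSO and thioflavine S | replication = one well per compound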
GRK2 aptamer HTS = compounds blocking aptamer binding on GRK2 – biochemical, human GRK2, bead flow cytometry, HTS, primary screen | Beta-adrenergic receptor kinase 1 (Homo sapiens), P25098 | inhibition of aptamer binding, % at 10 µM | FAM-aptamer displacement from GRK2 | 330,000 tested, 0.59% active;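 active = inhibition of aptamer binding above 40%, roughly 3 SD of noise, on plates passing a quality check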;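 note: median bead fluorescence of bound FAM aptamer so fluorescent compounds give negative values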
Target sequence (P25098 whole entry, looked up): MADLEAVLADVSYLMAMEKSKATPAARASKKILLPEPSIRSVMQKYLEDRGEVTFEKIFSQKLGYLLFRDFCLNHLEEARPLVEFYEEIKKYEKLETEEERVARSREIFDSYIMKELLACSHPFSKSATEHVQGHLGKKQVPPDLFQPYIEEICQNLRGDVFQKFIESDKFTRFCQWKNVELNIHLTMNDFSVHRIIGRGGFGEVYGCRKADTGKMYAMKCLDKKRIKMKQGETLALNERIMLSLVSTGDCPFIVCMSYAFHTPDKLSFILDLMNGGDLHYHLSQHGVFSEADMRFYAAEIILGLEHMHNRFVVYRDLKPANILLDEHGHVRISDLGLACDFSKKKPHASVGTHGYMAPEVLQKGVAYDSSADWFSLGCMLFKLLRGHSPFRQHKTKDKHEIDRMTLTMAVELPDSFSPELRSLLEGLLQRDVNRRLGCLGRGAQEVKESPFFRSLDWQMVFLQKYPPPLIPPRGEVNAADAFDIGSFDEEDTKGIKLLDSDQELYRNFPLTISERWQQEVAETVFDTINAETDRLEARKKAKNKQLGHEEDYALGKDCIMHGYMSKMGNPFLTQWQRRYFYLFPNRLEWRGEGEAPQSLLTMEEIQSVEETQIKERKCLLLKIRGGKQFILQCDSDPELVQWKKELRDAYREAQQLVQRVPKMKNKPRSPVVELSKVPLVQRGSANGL
GPR7 antag cf = GPR7 receptor antagonists, confirmation, cell-based, fluorescence, single concentration; shares compounds with GPR7 antag; GPR7-expressing cells, calcium fluorescence antagonist mode; inhibition, % at 4.4 µM; 2,400 tested, 52% active; in the data active = inhibition above about 24%;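 note: stimulated with the GPR7 agonist NPW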
MCHR1 antag = MCHR1 antagonists in cells, counter-screen for GPR7 antagonist project, cell-based, fluorescence, human; shares compounds with GPR7 antag; MCHR1-expressing cells, fluorescence antagonist assay; inhibition, % at 4.4 µM; 2,400 tested, 62% active; AID 2148, 2009; in the data active = inhibition above about 22%
Large screens that a line does not name were inactive (follow-up assays come after a bar, where shown). Compounds with a hit are over-represented: about 2.2% of the library has one in this group of screens.

CC(Oc1ccc(NC(=O)c2ccco2)cc1)C(=O)N1c2ccccc2CC1C (centres undefined)	GPR7 antag 35 | GPR7 antag cf inactive | MCHR1 antag inactive
NNC(=O)c1csc(-c2ccc(C(F)(F)F)cc2Cl)n1	none
O=C1c2cccc3c([N+](=O)[O-])ccc(c23)C(=O)N1c1ccc(Cl)cn1	GPR7 antag 33 | GPR7 antag cf 100 | MCHR1 antag 104
CC(C)(C)c1cc(Cl)ccc1OCCOCCN1CCCC1	GPR7 antag 24.3 | GPR7 antag cf 35.2 | MCHR1 antag 41.5
COc1cccc(C2=CC(c3ccc(OC)c(OC)c3)NC(=S)N2)c1 (centres undefined)	none (no result: DAGLB inh)
CCN1C[C@@H]2[C@@H]3C(=O)N(C)C(=O)[C@@H]3[C@](Cc3ccccc3)(C1=O)N2C(=O)c1ccc(C(C)(C)C)cc1	none (no result: GPR7 antag, DNA FID counter, HCV core dimer, NS3 helicase inh, GRK2 aptamer HTS)
CN1C[C@@H]2[C@@H]3C(=O)N(Cc4ccccc4)C(=O)[C@@H]3[C@](C)(C1=O)N2C(=O)c1ccc(F)cc1	none (no result: GPR7 antag, DNA FID counter, HCV core dimer, NS3 helicase inh, GRK2 aptamer HTS)
Brc1cc2c(cc1/C=N/Nc1nc(N3CCCCC3)nc(N3CCCCC3)n1)OCO2	GPR7 antag 25 (no result: DAGLB inh, HCV core dimer, GRK2 aptamer HTS) | GPR7 antag cf inactive | MCHR1 antag inactive
CCCCn1cnc2c(c(-c3ccccc3)c(-c3ccccc3)n2Cc2ccco2)c1=N	GPR7 antag 32 (no result: DAGLB inh) | GPR7 antag cf 54 | MCHR1 antag 97
CC1Cc2ccccc2N1C(=S)NC(=O)c1ccco1 (centres undefined)	none
Fc1ccc(CN2CC[C@H]3C=CCc4cccc(c43)C2)cc1	none (no result: GPR7 antag, DNA FID counter, HCV core dimer, NS3 helicase inh)
Cc1cc(N2C(=O)C(O)=C(C(=O)c3cc4ccccc4o3)C2c2ccc(Cl)cc2)no1 (centres undefined)	none
Clc1ccc(CN2CCc3c([nH]c4ccccc34)C2)cc1Cl	GPR7 antag 53 | GPR7 antag cf 73 | MCHR1 antag 33
Cc1nc(N)sc1C(=O)N1N=N1	none
CNC(=O)c1ccsc1NC(=O)CCS(=O)(=O)c1ccc(Cl)cc1	none (no result: GPR7 antag, DNA FID counter, NS3 helicase inh)
Cc1nn(C)c(C)c1N1C(=O)c2cccc3c(N)ccc(c23)C1=O	GPR7 antag 22 | GPR7 antag cf 26 | MCHR1 antag 38
CC1CN/C(=C\C(=O)c2ccccc2)C(=O)N1 (centres undefined)	GPR7 antag 30 | GPR7 antag cf inactive | MCHR1 antag inactive
CC1CN(C(=O)CN(C)S(=O)(=O)c2ccc3ccccc3c2)CC(C)O1 (centres undefined)	none
O=C(Nc1nnc(-c2ccc(Br)cc2)o1)c1cccc(N2C(=O)CCC2=O)c1	none (no result: GPR7 antag, DNA FID counter, NS3 helicase inh)
COc1ccc(Br)cc1C1CC(=O)C(C)C(c2cc(Br)ccc2OC)N1 (centres undefined)	none
Cc1ccc(C2C3=C(NCCN=C3c3ccccc3)C(=O)N2c2ccccc2)cc1 (centres undefined)	none (no result: GPR7 antag) | MCHR1 antag inactive
CCCCC(O)(CCCC)C(=O)NN(C(=O)OC)c1ccc(C)cc1	GPR7 antag 23 | GPR7 antag cf inactive | MCHR1 antag inactive
Cc1cc(S(=O)(=O)N2CCOCC2)c(C)s1	none
COCCN1Cc2cccc(C(=O)Nc3ccc(C)cc3)c2C1=O	none
C[C@H]1CN=C(Nc2ccccc2)N1CCCC1CCCCC1	none
Cc1ccc(C)c(S(=O)(=O)N2CCN(C(=O)/C=C/c3ccco3)CC2)c1	none (no result: GPR7 antag, DNA FID counter, HCV core dimer, NS3 helicase inh)
COCCCN(C(=O)CSCc1c(C)noc1C)c1c(N)n(Cc2ccccc2)c(=O)[nH]c1=O	none (no result: GPR7 antag, DNA FID counter, NS3 helicase inh)
CCC(c1nnnn1CCc1ccccc1)N1CCN(C(=O)c2ccco2)CC1 (centres undefined)	GPR7 antag 21.3 | GPR7 antag cf inactive | MCHR1 antag inactive
Cc1ccc(NC(Cc2cc(C)no2)c2ccccc2)cc1 (centres undefined)	GPR7 antag 40.5 | GPR7 antag cf 34.2 | MCHR1 antag inactive
Cc1ccc(OCC(O)Cn2c(=N)n(CCN3CCCCC3)c3ccccc32)cc1 (centres undefined)	GPR7 antag 27.5 | GPR7 antag cf 40.9 | MCHR1 antag 38.6
O=C(Nc1ccsc1C(=O)O)c1ccc(Cl)cc1	GPR7 antag 46 | GPR7 antag cf inactive | MCHR1 antag inactive
COc1ccc(C(CCNCc2ccc(OC(C)C)cc2)C(C)C)cc1 (centres undefined)	GPR7 antag 26.6 (no result: DAGLB inh) | GPR7 antag cf 50.8 | MCHR1 antag 70.3
O=C(O)c1ccc(/C=C/c2ccc3cccc(O)c3n2)cc1	none (no result: HCV core dimer, GRK2 aptamer HTS)
COC(=O)C(/C=N/OCc1ccc([N+](=O)[O-])cc1)NC(=O)c1cccc(Cl)c1 (centres undefined)	GPR7 antag 38 | GPR7 antag cf 65 | MCHR1 antag 50
O=C(/C=C/Nc1ccccc1Br)c1ccccn1	GPR7 antag 30 | GPR7 antag cf inactive | MCHR1 antag inactive
CCOC(=O)c1ccc(NC(=O)c2cccc(S(=O)(=O)N3CCOCC3)c2)cc1	GPR7 antag 24 | GPR7 antag cf inactive | MCHR1 antag 75
O=C(COC(=O)c1cc([N+](=O)[O-])ccc1N1CCOCC1)NCc1ccc(Cl)cc1Cl	GPR7 antag 23.5 | GPR7 antag cf 34.5 | MCHR1 antag 35.8
Cc1cc(C)nc(/N=C(\N)Nc2ccc(OCCC(C)C)cc2)n1	GPR7 antag 100 | GPR7 antag cf 97 | MCHR1 antag 106
Cc1cc(C)cc(-n2cccc2/C=C2/C(=N)N3C(=NC2=O)SN=C3S(C)(=O)=O)c1	none
CC(C)(C)c1ccc(OCc2ccc(C(=O)Nc3cccnc3)o2)cc1	none
CCOC(=O)[C@@H]1[C@H]2COc3ccccc3[C@@H]2N2C(=O)N(c3ccc(C)cc3)C(=O)[C@]12C	none
CCOc1ccc(NC(=O)Nc2nc(SCC)ns2)cc1	GPR7 antag 25 | GPR7 antag cf 33 | MCHR1 antag 66
Cc1ncn(-c2ccc(C(=O)Oc3ccccc3)cn2)n1	none
c1ccc(CNCCC(Cc2ccccc2)c2ccco2)cc1 (centres undefined)	GPR7 antag 23.3 | GPR7 antag cf 28.3 | MCHR1 antag 35.2

Bioassay records as filed in PubChem BioAssay.
